From ChEMBL document CHEMBL1255424, “Antistaphylococcal activity of ACHN-490 tested alone and in combination with other agents by time-kill assay” (2010)

Columns and labels:
Assay type in all cases: functional
Staphylococcus aureus [1] = assay: Antibacterial activity against vancomycin-hetero-intermediate Staphylococcus aureus after 24 hrs by modified broth macrodilution method
In short: (§1)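 MIC read after 24 h incubation by modified broth macrodilution, validated per CLSI recommendations, against recent clinical MRSA isolates (hospital- and community-acquired, hVISA, VISA, VRSA). Daptomycin tests ran in Mueller-Hinton broth with added calcium.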

Staphylococcus aureus [2] = assay: Antibacterial activity against community-acquired methicillin-resistant panton-valentine leukocidin-positive Staphylococcus aureus isolate 950 after 24 hrs by modified broth macrodilution method; conditions: isolate 950, 24 h; in short: as §1
Staphylococcus aureus [3] = assay: Antibacterial activity against vancomycin-intermediate Staphylococcus aureus isolate 1012 after 24 hrs by modified broth macrodilution method; conditions: isolate 1012, 24 h; in short: as §1
Staphylococcus aureus [4] = assay: Antibacterial activity against vancomycin-resistant Staphylococcus aureus isolate 509 after 24 hrs by modified broth macrodilution method; conditions: isolate 509, 24 h; in short: as §1
Staphylococcus aureus [5] = assay: Antibacterial activity against community-acquired methicillin-resistant panton-valentine leukocidin-positive Staphylococcus aureus isolate 1468 after 24 hrs by modified broth macrodilution method; conditions: isolate 1468, 24 h; in short: as §1
Staphylococcus aureus [6] = assay: Antibacterial activity against vancomycin-resistant Staphylococcus aureus after 24 hrs by modified broth macrodilution method; in short: as §1
Staphylococcus aureus [7] = assay: Antibacterial activity against hospital-acquired methicillin-resistant Staphylococcus aureus isolate 1867 after 24 hrs by modified broth macrodilution method; conditions: isolate 1867, 24 h; in short: as §1
Staphylococcus aureus [8] = assay: Antibacterial activity against vancomycin-intermediate Staphylococcus aureus isolate 1014 after 24 hrs by modified broth macrodilution method; conditions: isolate 1014, 24 h; in short: as §1
Staphylococcus aureus [9] = assay: Antibacterial activity against community-acquired methicillin-resistant panton-valentine leukocidin-positive Staphylococcus aureus isolate 813 after 24 hrs by modified broth macrodilution method; conditions: isolate 813, 24 h; in short: as §1
Staphylococcus aureus [10] = assay: Antibacterial activity against vancomycin-hetero-intermediate Staphylococcus aureus isolate 873 after 24 hrs by modified broth macrodilution method; conditions: isolate 873, 24 h; in short: as §1
Staphylococcus aureus [11] = assay: Antibacterial activity against vancomycin-intermediate Staphylococcus aureus isolate 1016 after 24 hrs by modified broth macrodilution method; conditions: isolate 1016, 24 h; in short: as §1
Staphylococcus aureus [12] = assay: Antibacterial activity against community-acquired methicillin-resistant panton-valentine leukocidin-positive Staphylococcus aureus isolate 1469 after 24 hrs by modified broth macrodilution method; conditions: isolate 1469, 24 h; in short: as §1
Staphylococcus aureus [13] = assay: Antibacterial activity against vancomycin-intermediate Staphylococcus aureus isolate 511 after 24 hrs by modified broth macrodilution method; conditions: isolate 511, 24 h; in short: as §1
Staphylococcus aureus [14] = assay: Antibacterial activity against hospital-acquired methicillin-resistant Staphylococcus aureus isolate 1806 after 24 hrs by modified broth macrodilution method; conditions: isolate 1806, 24 h; in short: as §1
Staphylococcus aureus [15] = assay: Antibacterial activity against vancomycin-intermediate Staphylococcus aureus isolate 1005 after 24 hrs by modified broth macrodilution method; conditions: isolate 1005, 24 h; in short: as §1
Staphylococcus aureus [16] = assay: Antibacterial activity against vancomycin-intermediate Staphylococcus aureus after 24 hrs by modified broth macrodilution method; in short: as §1
Staphylococcus aureus [17] = assay: Antibacterial activity against vancomycin-resistant Staphylococcus aureus isolate 1263 after 24 hrs by modified broth macrodilution method; conditions: isolate 1263, 24 h; in short: as §1
Staphylococcus aureus [18] = assay: Antibacterial activity against vancomycin-resistant Staphylococcus aureus isolate 557 after 24 hrs by modified broth macrodilution method; conditions: isolate 557, 24 h; in short: as §1
Staphylococcus aureus [19] = assay: Antibacterial activity against vancomycin-resistant Staphylococcus aureus isolate 510 after 24 hrs by modified broth macrodilution method; conditions: isolate 510, 24 h; in short: as §1
Staphylococcus aureus [20] = assay: Antibacterial activity against community-acquired methicillin-resistant panton-valentine leukocidin-positive Staphylococcus aureus isolate 1471 after 24 hrs by modified broth macrodilution method; conditions: isolate 1471, 24 h; in short: as §1
Staphylococcus aureus [21] = assay: Antibacterial activity against vancomycin-intermediate Staphylococcus aureus isolate 1007 after 24 hrs by modified broth macrodilution method; conditions: isolate 1007, 24 h; in short: as §1
Staphylococcus aureus [22] = assay: Antibacterial activity against hospital-acquired methicillin-resistant Staphylococcus aureus isolate 1851 after 24 hrs by modified broth macrodilution method; conditions: isolate 1851, 24 h; in short: as §1
Staphylococcus aureus [23] = assay: Antibacterial activity against hospital-acquired methicillin-resistant Staphylococcus aureus isolate 1838 after 24 hrs by modified broth macrodilution method; conditions: isolate 1838, 24 h; in short: as §1
Staphylococcus aureus [24] = assay: Antibacterial activity against community-acquired methicillin-resistant panton-valentine leukocidin-positive Staphylococcus aureus isolate 693 after 24 hrs by modified broth macrodilution method; conditions: isolate 693, 24 h; in short: as §1
Staphylococcus aureus [25] = assay: Antibacterial activity against vancomycin-intermediate Staphylococcus aureus isolate 1008 after 24 hrs by modified broth macrodilution method; conditions: isolate 1008, 24 h; in short: as §1
Staphylococcus aureus [26] = assay: Antibacterial activity against hospital-acquired methicillin-resistant Staphylococcus aureus isolate 1743 after 24 hrs by modified broth macrodilution method; conditions: isolate 1743, 24 h; in short: as §1
Staphylococcus aureus [27] = assay: Antibacterial activity against vancomycin-intermediate Staphylococcus aureus isolate 1006 after 24 hrs by modified broth macrodilution method; conditions: isolate 1006, 24 h; in short: as §1
Staphylococcus aureus [28] = assay: Antibacterial activity against methicillin-resistant Staphylococcus aureus isolate 2003 after 24 hrs by modified broth macrodilution method; conditions: isolate 2003, 24 h; in short: as §1
Staphylococcus aureus [29] = assay: Antibacterial activity against hospital-acquired methicillin-resistant Staphylococcus aureus isolate 1766 after 24 hrs by modified broth macrodilution method; conditions: isolate 1766, 24 h; in short: as §1
Staphylococcus aureus [30] = assay: Antibacterial activity against vancomycin-intermediate Staphylococcus aureus isolate 1013 after 24 hrs by modified broth macrodilution method; conditions: isolate 1013, 24 h; in short: as §1
Staphylococcus aureus [31] = assay: Antibacterial activity against community-acquired methicillin-resistant panton-valentine leukocidin-positive Staphylococcus aureus isolate 1472 after 24 hrs by modified broth macrodilution method; conditions: isolate 1472, 24 h; in short: as §1
Staphylococcus aureus [32] = assay: Antibacterial activity against community-acquired methicillin-resistant panton-valentine leukocidin-positive Staphylococcus aureus isolate 593 after 24 hrs by modified broth macrodilution method; conditions: isolate 593, 24 h; in short: as §1
Staphylococcus aureus [33] = assay: Antibacterial activity against hospital-acquired methicillin-resistant Staphylococcus aureus isolate 1776 after 24 hrs by modified broth macrodilution method; conditions: isolate 1776, 24 h; in short: as §1
Staphylococcus aureus [34] = assay: Antibacterial activity against vancomycin-intermediate Staphylococcus aureus isolate 1984 after 24 hrs by modified broth macrodilution method; conditions: isolate 1984, 24 h; in short: as §1
Staphylococcus aureus [35] = assay: Antibacterial activity against community-acquired methicillin-resistant panton-valentine leukocidin-positive Staphylococcus aureus isolate 815 after 24 hrs by modified broth macrodilution method; conditions: isolate 815, 24 h; in short: as §1
Staphylococcus aureus [36] = assay: Antibacterial activity against community-acquired methicillin-resistant panton-valentine leukocidin-negative Staphylococcus aureus isolate 1470 after 24 hrs by modified broth macrodilution method; conditions: isolate 1470, 24 h; in short: as §1
Staphylococcus aureus [37] = assay: Antibacterial activity against vancomycin-hetero-intermediate Staphylococcus aureus isolate 618 after 24 hrs by modified broth macrodilution method; conditions: isolate 618, 24 h; in short: as §1
Staphylococcus aureus [38] = assay: Antibacterial activity against vancomycin-intermediate Staphylococcus aureus isolate 1004 after 24 hrs by modified broth macrodilution method; conditions: isolate 1004, 24 h; in short: as §1
Staphylococcus aureus [39] = assay: Antibacterial activity against vancomycin-intermediate Staphylococcus aureus isolate 1009 after 24 hrs by modified broth macrodilution method; conditions: isolate 1009, 24 h; in short: as §1
Staphylococcus aureus [40] = assay: Antibacterial activity against hospital-acquired methicillin-resistant Staphylococcus aureus isolate 1751 after 24 hrs by modified broth macrodilution method; conditions: isolate 1751, 24 h; in short: as §1
Staphylococcus aureus [41] = assay: Antibacterial activity against vancomycin-intermediate Staphylococcus aureus isolate 1287 after 24 hrs by modified broth macrodilution method; conditions: isolate 1287, 24 h; in short: as §1
Staphylococcus aureus [42] = assay: Antibacterial activity against vancomycin-intermediate Staphylococcus aureus isolate 1003 after 24 hrs by modified broth macrodilution method; conditions: isolate 1003, 24 h; in short: as §1
Staphylococcus aureus [43] = assay: Antibacterial activity against vancomycin-susceptible Staphylococcus aureus after 24 hrs by modified broth macrodilution method
In short: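 MICs determined in recent clinical MRSA isolates by a modified broth macrodilution method per CLSI recommendations, with 24 h incubation. Daptomycin tests used Mueller-Hinton broth supplemented with calcium. Value is the lowest inhibitory drug concentration.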

Staphylococcus aureus [44] = assay: Antibacterial activity against vancomycin-intermediate Staphylococcus aureus isolate 1011 after 24 hrs by modified broth macrodilution method; conditions: isolate 1011, 24 h; in short: as §1
Staphylococcus aureus [45] = assay: Antibacterial activity against vancomycin-intermediate Staphylococcus aureus isolate 1015 after 24 hrs by modified broth macrodilution method; conditions: isolate 1015, 24 h; in short: as §1
Staphylococcus aureus [46] = assay: Antibacterial activity against vancomycin-intermediate Staphylococcus aureus isolate 555 after 24 hrs by modified broth macrodilution method; conditions: isolate 555, 24 h; in short: as §1
Staphylococcus aureus [47] = assay: Antibacterial activity against vancomycin-intermediate Staphylococcus aureus isolate 1010 after 24 hrs by modified broth macrodilution method; conditions: isolate 1010, 24 h; in short: as §1
Staphylococcus aureus [48] = assay: Antibacterial activity against hospital-acquired methicillin-resistant Staphylococcus aureus isolate 1808 after 24 hrs by modified broth macrodilution method; conditions: isolate 1808, 24 h; in short: as §1
Staphylococcus aureus [49] = assay: Antibacterial activity against vancomycin-resistant Staphylococcus aureus isolate 1264 after 24 hrs by modified broth macrodilution method; conditions: isolate 1264, 24 h; in short: as §1
Staphylococcus aureus [50] = assay: Antibacterial activity against vancomycin-intermediate Staphylococcus aureus isolate 770 after 24 hrs by modified broth macrodilution method; conditions: isolate 770, 24 h; in short: as §1
Staphylococcus aureus [51] = assay: Antibacterial activity against vancomycin-intermediate Staphylococcus aureus isolate 1017 after 24 hrs by modified broth macrodilution method; conditions: isolate 1017, 24 h; in short: as §1

Measured: MIC

Nc1nc(/C(=N/O)C(=O)N[C@@H]2C(=O)N3C(C(=O)O)=C(/C=C4\CCN([C@@H]5CCNC5)C4=O)CS[C@H]23)ns1 [CEFTOBIPROLE]
1 µg/mL: Staphylococcus aureus [2] | Staphylococcus aureus [5] | Staphylococcus aureus [9] | Staphylococcus aureus [12] | Staphylococcus aureus [14] | Staphylococcus aureus [15] | Staphylococcus aureus [18] | Staphylococcus aureus [19] | Staphylococcus aureus [20] | Staphylococcus aureus [21] | Staphylococcus aureus [22] | Staphylococcus aureus [24] | Staphylococcus aureus [31] | Staphylococcus aureus [32] | Staphylococcus aureus [38] | Staphylococcus aureus [40] | Staphylococcus aureus [45] | Staphylococcus aureus [46] | Staphylococcus aureus [48]
0.5 µg/mL: Staphylococcus aureus [6] | Staphylococcus aureus [16] | Staphylococcus aureus [35] | Staphylococcus aureus [41] | Staphylococcus aureus [43] | Staphylococcus aureus [49]
4 µg/mL: Staphylococcus aureus [3] | Staphylococcus aureus [11] | Staphylococcus aureus [44]
2 µg/mL: Staphylococcus aureus [1] | Staphylococcus aureus [4] | Staphylococcus aureus [7] | Staphylococcus aureus [8] | Staphylococcus aureus [10] | Staphylococcus aureus [13] | Staphylococcus aureus [17] | Staphylococcus aureus [23] | Staphylococcus aureus [25] | Staphylococcus aureus [26] | Staphylococcus aureus [27] | Staphylococcus aureus [28] | Staphylococcus aureus [29] | Staphylococcus aureus [30] | Staphylococcus aureus [33] | Staphylococcus aureus [34] | Staphylococcus aureus [36] | Staphylococcus aureus [37] | Staphylococcus aureus [39] | Staphylococcus aureus [42] | Staphylococcus aureus [47] | Staphylococcus aureus [50] | Staphylococcus aureus [51]
